Results published in ChEMBL document CHEMBL1142075, “Two-year assessment of entecavir resistance in Lamivudine-refractory hepatitis B virus patients reveals different clinical outcomes depending on the resistance substitutions present” (Antimicrob Agents Chemother, 2007).

Columns and labels:
Hepatitis B virus [1] = experiment: Inhibition of HBV replication with RT A200V substitution from Lamivudine refractory patient transfected into HepG2 cells; format: functional, organism-based
Summary of the method: (§1)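 HepG2 cells bulk-transfected with full-length HBV phenotyping plasmids cloned from patient isolates, then seeded into wells with compound titration. DMSO vehicle controls and cloned lab wild-type HBV run in parallel each experiment. At 5 days posttransfection, released virions stripped with Nonidet P-40, captured from medium with anti-HBV core antibody, and extracellular replicated virus quantitated. EC50 = concentration giving 50% inhibition.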

Hepatitis B virus [2] = experiment: Inhibition of HBV replication with RT A200V substitution and M204I background from Lamivudine refractory patient transfected into HepG2 cells; format: functional, organism-based; summary of the method: as §1
Hepatitis B virus [3] = experiment: Inhibition of HBV replication with RT A200V substitution and L180M, M204I background from Lamivudine refractory patient transfected into HepG2 cells; format: functional, organism-based; summary of the method: as §1
Hepatitis B virus [4] = experiment: Inhibition of HBV replication with RT L80V substitution and L180M, M204V background from Lamivudine refractory patient transfected into HepG2 cells; format: functional, organism-based; summary of the method: as §1
Hepatitis B virus [5] = experiment: Inhibition of HBV replication with RT V27A substitution and L180M, M204V background from Lamivudine refractory patient transfected into HepG2 cells; format: functional; summary of the method: as §1
Hepatitis B virus [6] = experiment: Inhibition of HBV replication with RT I53F substitution and V173F, L180M, M204V background from Lamivudine refractory patient transfected into HepG2 cells; format: functional, organism-based; summary of the method: as §1
Hepatitis B virus [7] = experiment: Inhibition of HBV replication with RT S78T substitution from Lamivudine refractory patient transfected into HepG2 cells; format: functional, organism-based; summary of the method: as §1
Hepatitis B virus [8] = experiment: Inhibition of HBV replication with RT L80I substitution and L180M, M204I background from Lamivudine refractory patient transfected into HepG2 cells; format: functional, organism-based; summary of the method: as §1
Hepatitis B virus [9] = experiment: Inhibition of HBV replication with RT K168E substitution and M204I background from Lamivudine refractory patient transfected into HepG2 cells; format: functional; summary of the method: as §1
Hepatitis B virus [10] = experiment: Inhibition of HBV replication with RT A181T substitution and V173L, L180M, M204V background from Lamivudine refractory patient transfected into HepG2 cells
Hepatitis B virus [11] = experiment: Inhibition of HBV replication with RT C188S substitution and L80I, L180T, M204V background from Lamivudine refractory patient transfected into HepG2 cells; format: functional, organism-based; summary of the method: as §1
Hepatitis B virus [12] = experiment: Inhibition of HBV replication with RT V224A substitution and V173L, L180M, M204V background from Lamivudine refractory patient transfected into HepG2 cells; format: functional; summary of the method: as §1
Hepatitis B virus [13] = experiment: Inhibition of HBV replication with RT L228P substitution and M204I background from Lamivudine refractory patient transfected into HepG2 cells; format: functional; summary of the method: as §1
Hepatitis B virus [14] = experiment: Inhibition of HBV replication with RT L229W substitution and L180M, M204V background from Lamivudine refractory patient transfected into HepG2 cells; format: functional, organism-based; summary of the method: as §1
Hepatitis B virus [15] = experiment: Inhibition of HBV replication with RT D263G substitution from Lamivudine refractory patient transfected into HepG2 cells; format: functional, organism-based; summary of the method: as §1
Hepatitis B virus [16] = experiment: Inhibition of HBV replication with RT Q267Stop substitution and L180M, M204V background from Lamivudine refractory patient transfected into HepG2 cells; format: functional; summary of the method: as §1
Hepatitis B virus [17] = experiment: Inhibition of HBV replication with RT G295S substitution and L80I, M204I background from Lamivudine refractory patient transfected into HepG2 cells; format: functional; summary of the method: as §1
Hepatitis B virus [18] = experiment: Inhibition of HBV replication with RT M309L substitution from Lamivudine refractory patient transfected into HepG2 cells; format: functional, organism-based; summary of the method: as §1

With `C=C1[C@H](CO)[C@@H](O)C[C@@H]1n1cnc2c(=O)[nH]c(N)nc21.O` [ENTECAVIR] the EC50 (Hepatitis B virus [1]) was 7.6 nM, the EC50 (Hepatitis B virus [2]) was 33 nM and the EC50 (Hepatitis B virus [3]) was 10.2 nM. The EC50 (Hepatitis B virus [4]) was 11 nM, the Inhibition (Hepatitis B virus [5]) was under 10% and the EC50 (Hepatitis B virus [6]) was 22.3 nM. For the same compound, the EC50 (Hepatitis B virus [7]) was 2.4 nM, the EC50 (Hepatitis B virus [8]) was 45.3 nM and the Inhibition (Hepatitis B virus [9]) was under 10%. The EC50 (Hepatitis B virus [10]) was 14.2 nM, the EC50 (Hepatitis B virus [11]) was 31.2 nM and the Inhibition (Hepatitis B virus [12]) was under 10%. It also gave an Inhibition (Hepatitis B virus [13]) of under 10%, an EC50 (Hepatitis B virus [14]) of 32.9 nM and an EC50 (Hepatitis B virus [15]) of 5.8 nM. It also gave an Inhibition (Hepatitis B virus [16]) of under 10%, an Inhibition (Hepatitis B virus [17]) of under 10% and an EC50 (Hepatitis B virus [18]) of 4 nM.
